Measurements taken from ChEMBL document CHEMBL3352211, “Ganoboninketals A-C, Antiplasmodial 3,4-seco-27-Norlanostane Triterpenes from Ganoderma boninense Pat” (J Nat Prod, 2014).

Columns and labels:
RAW264.7 [1] = assay: Cytotoxicity against mouse RAW264.7 cells assessed as reduction in cell viability at 200 uM; assay type: cell-based; conditions: raw264.7, 200 µM
A549 = assay: Cytotoxicity against human A549 cells assessed as reduction in cell viability after 72 hrs by MTT assay; assay type: functional, cell-based; conditions: A549, 72 h
Method in brief: (§1)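 Cells were exposed to compounds (DMSO solvent) for 72 h at 37 °C in 5% CO2. MTT (0.5 mg/mL in medium) was added for 4 h, and formazan was dissolved in DMSO and read at 540 nm. Inhibition rates were plotted against concentration to give IC50 (±SD); three independent experiments, each in triplicate.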

Plasmodium falciparum = assay: Antiplasmodial activity against Plasmodium falciparum 3D7 infected in human RBC assessed as reduction in parasitemia after 48 hrs by fluorescence assay; assay type: functional, organism-based; conditions: 3D7, 48 h
Method in brief: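 P. falciparum 3D7 was grown in human RBCs in Albumax II-supplemented RPMI 1640. Assay cultures at 2% hematocrit and 1% parasitemia were exposed to compounds (DMSO solvent) for about 48 h at 37 °C. Parasite DNA was labelled with PicoGreen in TE buffer pH 7.5 with 2% Triton X-100 for 30 min in the dark and read at ex 485 / em 538 nm. IC50 came from linear interpolation; three independent experiments, each in triplicate.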

HeLa = assay: Cytotoxicity against human HeLa cells assessed as reduction in cell viability after 72 hrs by MTT assay; assay type: functional, cell-based; method in brief: as §1
RAW264.7 [2] = assay: Antiinflammatory activity in mouse RAW264.7 cells assessed as inhibition of NO production after 24 hrs by Griess assay; assay type: functional, cell-based; conditions: RAW264.7, 24 h
Method in brief: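 RAW 264.7 mouse macrophages were kept in RPMI 1640 with 10% heat-inactivated FBS, penicillin and streptomycin at 37 °C and 5% CO2. They were seeded at 5 × 10^5 cells/mL. After 1 h, LPS (1 mg/mL as printed) and graded compound concentrations (DMSO solvent) were added for 24 h. Supernatant NO was measured by Griess reaction.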

SMILES	Activity (RAW264.7 [1])	IC50 (A549) [µM]	IC50 (Plasmodium falciparum) [µM]	IC50 (HeLa) [µM]	IC50 (RAW264.7 [2]) [µM]
C=C(C)[C@@H]1C[C@H](OC(C)=O)C2=C(C(=O)C[C@]34CO[C@@]5(CC)CC[C@](C)(O5)[C@H]3CC[C@@]24C)[C@@]1(C)CCC(=O)OC	Non-toxic	47.6	4	> 100	98.3
C=C(C)[C@@H]1CC(=O)C2=C(C(=O)C[C@]34CO[C@@]5(CC)CC[C@](C)(O5)[C@H]3CC[C@@]24C)[C@@]1(C)CCC(=O)OC	Non-toxic	> 100	7.9	65.5	24.3
C=C(C)[C@@H]1C[C@H](OC(C)=O)[C@]23OC[C@]4(CC(=O)[C@@H]2[C@@]1(C)CCC(=O)OC)[C@@]3(C)CC[C@@]41O[C@@]2(CC)CC[C@]1(C)O2	Non-toxic	35.8	1.7	> 100	60.9
C[C@@H]1CC[C@H]2[C@@H](C)C(=O)O[C@@H]3O[C@@]4(C)CC[C@@H]1[C@]32OO4 [ARTEMISININ]	–	–	0.0304	–	–
C[C@]12CCC(=O)C=C1CC[C@@H]1[C@@H]2[C@@H](O)C[C@@]2(C)[C@H]1CC[C@]2(O)C(=O)CO [HYDROCORTISONE]	–	–	–	–	53.7
